This note sets out measurements from PMC9380703 (RSC Advances, 2022).

Holding throughout (assay type): cell-based
The subject of assay [1] is A549 (non-small lung carcinoma) cells. In words: MTT cytotoxicity assay, A549 cells. The conditions noted are these: Homo sapiens, A549, 48 h, read-out: IC50 ± SD A549. Put shortly:
(§1)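 Cells exposed to test compounds for 48 h; viability read by MTT. IC50 computed from triplicate experiments and reported as mean ± SD, with paclitaxel as positive control. BEAS-2B normal lung epithelial cells assayed alongside the cancer lines.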

Another assay deals with MCF-7 (breast cancer). In words: MTT cytotoxicity assay, MCF-7 cells. The conditions noted are these: Homo sapiens, MCF7, 48 h, read-out: IC50 ± SD MCF-7. Put shortly: as §1
The test system of assay [2] is BEAS-2B (normal human lung epithelial cells). In words: MTT cytotoxicity assay, BEAS-2B normal cells. The conditions noted are these: 48 h, read-out: IC50 ± SD BEAS-2B. A digest of the protocol: as §1
Assay [3] concerns HeLa (human cervical cancer cells). In words: MTT cytotoxicity assay, HeLa cells. The conditions noted are these: 48 h, read-out: IC50 ± SD HeLa. A digest of the protocol:
as §1

Regarding `C[C@]12CC[C@H](O)C[C@H]1CC[C@@H]1[C@@H]2C[C@@H](O)[C@]2(C)[C@@H](C3=CC(=O)OC3)CC[C@]12O` [Compound 6, digoxigenin], the IC50 in assay [1] came out at 1280 ± 230 nM; in the assay with MCF-7 (breast cancer), 1440 ± 10 nM; in assay [2], 2580 ± 110 nM; in assay [3] it was 770 ± 230 nM.
For `CC(=O)O[C@H]1C[C@H](O[C@H]2[C@@H](O)C[C@H](O[C@H]3[C@@H](O)C[C@H](O[C@H]4CC[C@@]5(C)[C@H](CC[C@@H]6[C@@H]5C[C@@H](O)[C@]5(C)[C@@H](C7=CC(=O)OC7)CC[C@]65O)C4)O[C@@H]3C)O[C@@H]2C)O[C@H](C)[C@H]1O[C@@H]1O[C@H](CO)[C@@H](O)[C@H](O)[C@H]1O` [Compound 9, lanatoside C], in that order: 190 ± 30 nM, 240 ± 110 nM, 370 ± 100 nM and 130 ± 13 nM.
On to `CC(=O)O[C@H]1C(=O)[C@@]2(C)[C@H]([C@H](OC(=O)c3ccccc3)[C@]3(O)C[C@H](OC(=O)[C@H](O)[C@@H](NC(=O)c4ccccc4)c4ccccc4)C(C)=C1C3(C)C)[C@]1(OC(C)=O)CO[C@@H]1C[C@@H]2O` [Paclitaxel, reference compound], for which the IC50 in assay [1] was 60 ± 40 nM; in the assay with MCF-7 (breast cancer), 110 ± 50 nM; in assay [2], 130 ± 30 nM; in assay [3] it was 20 ± 10 nM.
For `CC(=O)O[C@H]1C[C@H](O[C@H]2[C@@H](O)C[C@H](O[C@H]3[C@@H](O)C[C@H](O[C@H]4CC[C@@]5(C)[C@H](CC[C@@H]6[C@@H]5C[C@@H](O)[C@]5(C)[C@@H](C7=CC(=O)OC7)CC[C@]65O)C4)O[C@@H]3C)O[C@@H]2C)O[C@H](C)[C@H]1O` [Compound 8, acetyldigoxin], in that order: 150 ± 10 nM, 190 ± 60 nM, 250 ± 60 nM and 130 ± 7 nM.
